Usually IC50 stands for the point on the concentration scale where inhibition reaches its midpoint. A lower IC50 goes with greater potency. By ED50 is commonly meant the midpoint of the dose-response relation.

The target in assay [1] is GABA-A receptor; anion channel. As to the kind of experiment: Inhibition of [3H]-diazepam binding to GABA-A benzodiazepine receptor of rat cerebral cortical membranes. Type of assay: cell membranes, Membrane.
Assay [2] relates to Mus musculus. Put plainly: Convulsant effect in mice treated with subconvulsant (pentylenetetrazole) PTZ (40 mg/kg), ineffective at 30 mg/kg. Type of assay: functional, organism-based. Also noted: dose 30 mg/kg.
For assay [3], the system named is Mus musculus. Put plainly: Antagonism of Diazepam (2.5 mg/kg) anticonvulsant effect in mice treated with (pentylenetetrazole) PTZ (80 mg/kg). Type of assay: functional. In outline: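 Adult male NIH-colony mice (20-25 g), groups of 10, got graded ip doses of test agent or vehicle (0.1 mL). Diazepam 2.5 mg/kg ip followed 15 min later, then PTZ 80 mg/kg 15 min after that. Score: tonic-clonic convulsions. ED50 = dose that blocks diazepam's anticonvulsant effect in 50% of mice.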

Assay [4] has as its system Mus musculus. As to the kind of experiment: Convulsant effect in mice treated with subconvulsant (pentylenetetrazole) PTZ (40 mg/kg). Format: functional.
The species entered for assay [5] is Mus musculus. As to the kind of experiment: In vitro ability to induce convulsions in mice.
Assay [6] deals with Mus musculus. As to the kind of experiment: Protection of mice against maximal electroshock (MES)-induced convulsions after administration of 38 mg/kg. Type of assay: functional. (In the maximal electroshock model the usual endpoint is tonic extension of the hind limbs.)

The source made the active and inactive calls. The calls are words filed in the database; no cut-off is given here.

On to `Clc1cccc2[nH]c3c4c5ccccc5nc-4c[nH]c3c12`, for which the IC50 in assay [1] was 715 nM. That is a sub-micromolar value.

`Fc1ccc2c(c1)[nH]c1c3c4ccccc4nc-3c[nH]c12` returned an IC50 in assay [1] of 7 nM.

Molecule `Fc1ccc2[nH]c3c4c5ccccc5nc-4c[nH]c3c2c1` registered an IC50 in assay [1] of 16 nM. In addition, in the assay on Mus musculus [2], the ED50 result was “inactive”. In addition, the ED50 in the assay with Mus musculus [3] was determined as 24 mg/kg.

For the molecule `COc1ccc2[nH]c3c4c5ccccc5nc-4c[nH]c3c2c1`, the IC50 in assay [1] is 890 nM.

For the molecule `Clc1cccc2c1[nH]c1c3c4ccccc4nc-3c[nH]c12`, in assay [1], the IC50 is 80 nM.

Turning to `COc1ccc2c(c1)[nH]c1c2ncc2[nH]c3ccccc3c21`, the ED50 was determined as 7 mg/kg with Mus musculus [4] and 3.9 mg/kg in the assay with Mus musculus [3]. In assay [1], this molecule came in with an IC50 of 8 nM.

`CN1C(=O)CN=C(c2ccccc2)c2cc(Cl)ccc21` [DIAZEPAM] gave an ED50 in the assay filed under Mus musculus [5] of 3.4 mg/kg. Moreover, the Survivors in the assay on Mus musculus [6] is recorded as 100%.

Regarding `Fc1cccc2c1[nH]c1c3c4ccccc4nc-3c[nH]c12`, the IC50 in assay [1] was determined as 12 nM.

`c1ccc2c(c1)[nH]c1c2ncc2[nH]c3ccccc3c21`: the median effective dose (ED50) is 15.1 mg/kg in the assay on Mus musculus [4] and 21.3 mg/kg in the assay with Mus musculus [3]. The IC50 in assay [1] turned out to be 4 nM.

In assay [1], `Clc1ccc2c(c1)[nH]c1c2ncc2[nH]c3ccccc3c21` returned an IC50 of 10 nM. Besides, the ED50 result with Mus musculus [2] is “inactive”. The molecule further gave an ED50 with Mus musculus [3] of 2.5 mg/kg.

In assay [1], `Clc1ccc2[nH]c3c4c5ccccc5nc-4c[nH]c3c2c1` returned an IC50 of 2150 nM.

(Values after ChEMBL document CHEMBL1123688, “Synthesis of 7,12-dihydropyrido[3,4-b:5,4-b']diindoles. A novel class of rigid, planar benzodiazepine receptor ligands” (J Med Chem, 1987).)
